Source: PubChem BioAssay (several laboratories)
Yeast growth inh: yeast BB579 growth reduction in restrictive medium; hit rate 0.51% among 140,000; inhibition, % at 10 µM; S. cerevisiae BB579 growth, OD615, 48 h;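 active means inhibition above a set limit, 3 SD over the mean compound inhibition, cut at about 44% in these data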
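System: Saccharomyces cerevisiae DeaD strain BB579, replicative lifespan model yeast | Buffer or medium: Restrictive glucose-based CSMM-D medium | Times: 4 h preincubation and 48 h exposure at 30 °C | Detection: OD615 turbidity measurement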
sdo1 growth: restores growth of sdo1-depleted yeast. S. cerevisiae sdo1-depleted JHY4D growth rescue, OD600 30 h; active compounds read high; pdr5 snq2 efflux-pump mutant strain. z-score at 10 µM. AID 817. hit rate 0.21% among 140,000;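 active means z-score above 3 at both the 24 hr and the 30 hr optical density reads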
Yeast life ext: yeast lifespan extension; S. cerevisiae growth with nicotinamide, OD615; deaD strain in restrictive glucose medium; inhibition of the nicotinamide effect, % at 10 µM; hit rate 0.68% among 130,000;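 active means inhibition above a set limit, placed 3 SD over the median of all compounds, cut at about 26% in these data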
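System: Modified budding yeast, DeaD strain | Buffer or medium: Restrictive glucose medium | Also added: 1.5 mM nicotinamide | Doses: 10 µM single point, 0.25% DMSO | Schedule: 48 h compound exposure at 30 °C, humidified | Detection: Absorbance at 615 nm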
MRP reversal: reverses drug resistance mediated by MRP | H69AR cells + 2 uM doxorubicin, CellTiter-Glo, 72 h | differential viability (reversal), % at 10 µM | hit rate 0.04% among 85,000 | AID 602;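 active means viability drop by adding the cancer drug above about 55%, with treated viability meeting a 40% cutoff, limit read from the data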;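 further: larger differential means the compound sensitizes cells more to doxorubicin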
Phagocyt inh: macrophage phagocytosis inhibition. J774A.1 macrophage IgG-bead phagocytosis, imaging. inhibition, % at 5 µM. hit rate 0.07% among 110,000. AID 1029;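 active means inhibition above the mean of the plate negative controls plus 5 SD, cut at about 13% in these data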;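 further: phagocytic index as fraction of beads internalized from green versus red external bead signal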
MRP-1 activ: activators of MRP-1; H69AR cells + doxorubicin, viability rescue, CellTiter-Glo; viability increase, % at 10 µM; hit rate 0.61% among 140,000;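 active means viability gain under doxorubicin at or above a set limit, the compound median plus 3 SD, cut at about 4.7% in these data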;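 further: MRP-1 overexpressing cells given doxorubicin 25 µM after compound pretreatment; 18-22 h compound pretreatment then 72 h with doxorubicin before readout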
SDO1 rescue DR: SDO1-depleted yeast growth rescue confirmation. OD recovery (no concentration beside the values). shares compounds with sdo1 growth. hit rate 44% among 440. S. cerevisiae JHY4D (SDO1-depleted) growth rescue, OD600, 30 h; active compounds read high; efflux-deficient strain, SNQ2 and PDR5 mutated. AID 949;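 active means yeast growth recovered at 30 hours, either rising with dose fitted slope above 0.001 or with average optical density gain above 0.07, some results past the limit were not filed as active; inactive means growth falling with dose or no effect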
Hits are given with their value; n = inactive; x = no result shown. In the library only some 2.1% were active in any assay of this set; here they are far more common.

SMILES	Yeast growth inh	sdo1 growth	Yeast life ext	MRP reversal	Phagocyt inh	MRP-1 activ	SDO1 rescue DR
CCN(C(=S)Nc1cc(S(=O)(=O)N2CCOCC2)ccc1Cl)c1cccc2ccccc12	n	n	n	x	n	n	x
O=C(CCSCCc1ccncc1)NCCCN1CCOCC1	n	n	n	n	n	n	0.1
Cc1nn(CC(O)CN2c3ccccc3Sc3ccccc32)c(C)c1Br (configuration not stated)	n	4.5	n	n	n	n	n
Cc1ccccc1S(=O)(=O)c1c(C)cc(C)n(CC(C)C)c1=O	n	5.5	n	n	n	n	0.11
N/C(=N\OC(=O)c1cccc2ccccc12)c1ccc(Br)cc1	n	n	n	x	n	n	x
Cc1ccccc1NC(NC(=O)OCCn1c([N+](=O)[O-])cnc1C)C(Cl)(Cl)Cl (configuration not stated)	n	8.3	n	x	n	n	0.1
COc1ccccc1NC(=O)COC(=O)c1ccccc1OCC(=O)Nc1ccc(SC(F)F)cc1	n	n	n	x	n	n	0.073
NC(=O)c1ccccc1-c1nc(-c2ccccc2)no1	n	11	n	n	n	n	n
O=C(Cn1c(C2CC2)nc2ccccc2c1=O)Nc1ccc(Br)cc1	n	n	n	n	n	n	x
Cn1c(=O)c2[nH]c(CNCc3ccccc3Cl)nc2n(C)c1=O	n	n	n	n	n	n	n
CN1CC=C2C(C#N)=C(N)C(C#N)(C#N)[C@H](c3ccoc3)[C@H]2C1	n	3.4	n	n	n	n	n
O=C(O)C1C(c2ccccc2)C(C(=O)OCCCO)C1c1ccccc1 (configuration not stated)	n	n	n	n	n	n	x
COCCNCCCCOc1c(Cl)cc(C)cc1Br	n	n	n	x	n	n	x
O=c1ccc(OCCOc2ccccc2)nn1-c1ccccc1	n	12	n	x	n	n	0.082
CCOc1ccc(CCN2C(=O)C3C4C=CC(C4)C3C2=O)cc1OCC (configuration not stated)	n	n	n	n	n	n	n
COc1ccccc1NC(=O)C1CCCN(S(=O)(=O)c2cnc[nH]2)C1 (configuration not stated)	n	n	n	n	n	n	n
O=C(N1CCN(c2ccccc2)CC1)C(F)(F)C(F)(F)F	n	3.4	n	n	n	n	n
C=C(C)COc1ccc(-c2nc(N)ncc2Oc2ccc(OC)cc2)c(O)c1	n	3.5	n	n	n	n	n
CCN(CC)CCCNC(=O)c1sc2nc(-c3ccc(F)cc3)cn2c1C	n	3.6	n	n	n	n	0.083
CCCCC(=O)Nc1cc(NC(=O)CC)ccc1Cl	n	3.4	n	n	n	n	n
Cc1cc(O)c(-c2cc(C(=O)Nc3ccc(S(=O)(=O)N4CCOCC4)cc3)[nH]n2)cc1C	n	n	n	n	n	n	0.091
COc1ccc(CNC(=O)c2cc(-c3ccc(OC)c(OC)c3)on2)cc1	n	8.7	n	n	n	n	n
Cc1nn(Cc2ccc(Br)cc2)c(C)c1NC(=O)c1nn(C)cc1Cl	n	15	n	n	n	n	n
CCOc1ccc2nc(SCC(=O)N3CCCc4ccccc43)sc2c1	n	n	n	x	x	n	x
Cc1ncc([N+](=O)[O-])n1CCOC(=O)NC(NCc1ccccc1)C(Cl)(Cl)Cl (configuration not stated)	n	n	n	x	x	n	x
C=CCSc1nc2sc(C)c(C)c2c(=O)n1CC=C	n	n	x	n	x	n	x
COc1ccc(Br)cc1C(=O)Nc1nnn(C)n1	n	n	n	n	x	n	x
CC(C)NC1CS(=O)(=O)CC1O (configuration not stated)	n	5.5	58	n	n	n	0.095
Cc1cc(Cl)c(OCCCNCc2ccccc2)c(Br)c1	n	4.2	n	x	n	n	n
CCC(=O)Nc1nnc(SCc2ccc(F)cc2)s1	n	n	x	n	x	n	x
